Test system: MALT1
Experiment: Effect of buffer additives on MALT1 activity
Type: biochemical, human
Settings: 50 mM Hepes, 100 mM NaCl, 0.9 M sodium citrate, pH 7.5, supplemented with additive (Figure 2C and results not shown)
Summary of the method: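 Recombinant human MALT1, expressed in E. coli and Ni-NTA purified, used as full-length (150 nM) and as His-tagged catalytic domain (residues 329–566, 4 μM). Each was assayed in 50 mM Hepes, 100 mM NaCl, 0.9 M sodium citrate (pH 7.5) with the indicated additives. Experiments were repeated three times, and mean ± S.E.M. is reported.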

Structure (SMILES) | effect of buffer additive on the activity of MALT1 (in words)
O=C(O)CN(CCN(CC(=O)O)CC(=O)O)CC(=O)O [EDTA] | no substantial effect
[Ca+2].[Cl-].[Cl-] [CaCl2] | no substantial effect
c1cnc2c(c1)ccc1cccnc12 [1,10-phenanthroline] | no substantial effect
O[C@@H](CS)[C@@H](O)CS (racemic) [DTT, dithiothreitol] | activity was enhanced

From article PMC3304489 (Biochemical Journal, 2012)
